Assay [1] concerns Rattus norvegicus. The assay is described as follows: Effect of compound on serum apolipoprotein A1 concentration in chow-fed male rats at a dose of 0 mg/kg/day. The format is functional, organism-based. The method, boiled down: (§1)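 Separate dose-response study in male Sprague–Dawley CD rats, 60–80 g, on chow. Oral gavage once daily for 4 days in 1.3% Tween 80 / 0.25% CMC; fasted overnight, bled 24 h after last dose. Apo-A1 by ELISA with rabbit anti-rat primary, alkaline phosphatase-conjugated anti-rabbit IgG and p-nitrophenyl phosphate substrate. HDL-C by FPLC fractionation. Mean ± SEM, six per group.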

In assay [2] the test system is Rattus norvegicus. The assay is described as follows: Effect of compound on thyroxine levels in 7th group of normal chow-fed male rats after a dose of 100 mg/kg/day. In kind it is functional, organism-based. The method, boiled down: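 Male Sprague–Dawley CD rats, 60–80 g, on standard chow with reverse 12 h light/dark cycle. One oral gavage dose daily for 4 days, suspended in 1.3% Tween 80 and 0.25% CMC. Fasted overnight; sacrificed 24 h after the last dose. Serum TC on clinical analyzer, lipoproteins by FPLC with cholesterol per fraction, T4 on analyzer. Mean ± SEM, six rats per group.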

The subject of assay [3] is Rattus norvegicus. The assay is described as follows: Effect of compound on aspartate aminotransferase (AST) levels in 2nd group of normal chow-fed male rats after a dose of 2 mg/kg/day. The format is functional, organism-based. The method, boiled down:
(§2)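 Male Sprague–Dawley CD rats (60–80 g) on standard chow under a reversed 12 h light/dark cycle. Compound was suspended in 1.3% Tween 80/0.25% CMC and given as a single daily oral gavage dose for 4 days. Rats were fasted overnight and killed 24 h after the last dose. Serum ALT, AST, ALKP and LDH were read on a clinical analyzer. Weight gain was start versus end weight. Mean ± SEM, n = 6.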

The test system of assay [4] is Rattus norvegicus. Briefly: Effect of compound on alanine aminotransferase (ALT) levels in 2nd group of normal chow-fed male rats after a dose of 2 mg/kg/day. In kind it is functional, organism-based. The gist of the method: as §2
Assay [5] relates to Rattus norvegicus. The assay is described as follows: Effect of compound on serum high-density lipoprotein cholesterol concentration in chow-fed male rats at a dose of 100 mg/kg/day. In kind it is functional, organism-based. The method, boiled down: as §1
Assay [6] has as its system Cricetinae gen. sp. The assay is described as follows: Effect of compound on low-density lipoprotein cholesterol levels in 1st group of cholesterol-fed male hamsters at 3 mg/kg/day after 14 days of treatment. The conditions noted are these: Mesocricetus auratus.
Assay [7] has as its system Rattus norvegicus. Briefly: Effect of compound on very low-density lipoprotein cholesterol levels in 5th group of normal chow-fed male rats after a dose of 20 mg/kg/day. The format is functional, organism-based. The gist of the method: (§3)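 Male Sprague–Dawley CD rats (60–80 g) on Purina 5001 chow with a reverse 12 h light/dark cycle. Dosed once daily by oral gavage for 4 days, suspended in 1.3% Tween 80 / 0.25% CMC. Fasted overnight and bled 24 h after the last dose. Serum TC and glycerol-blanked TG measured enzymatically; VLDL-C by FPLC fractionation with cholesterol assay. n=6, mean ± SEM.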

For assay [8], the system named is Rattus norvegicus. Briefly: Effect of compound on serum high-density lipoprotein cholesterol concentration in chow-fed male rats at a dose of 5 mg/kg/day. The format is functional, organism-based. The gist of the method: as §1
Assay [9] has as its system Cricetinae gen. sp. The assay is described as follows: Effect of compound on lactic dehydrogenase (LDH) levels in 2nd group of cholesterol-fed male hamsters at 10 mg/kg/day after 14 days of treatment. The conditions noted are these: Mesocricetus auratus.
The subject of assay [10] is Cricetinae gen. sp. Briefly: Effect of compound on alkaline phosphatase (ALKP) levels in 2nd group of cholesterol-fed male hamsters at 10 mg/kg/day after 14 days of treatment. The note with it: Mesocricetus auratus.
For assay [11], the system named is Cricetinae gen. sp. Briefly: Effect of compound on total plasma cholesterol levels in 4th group of cholesterol-fed male hamsters at 100 mg/kg/day after 14 days of treatment. The note with it: Mesocricetus auratus.
The subject of assay [12] is Rattus norvegicus. The assay is described as follows: Effect of compound on relative liver weight in 1st group of normal chow-fed male rats after a dose of 1 mg/kg/day. In kind it is functional. The gist of the method:
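Chow-fed male Sprague–Dawley CD rats, 60–80 g, dosed by oral gavage once daily for 4 days in 1.3% Tween 80/0.25% CMC. Fasted overnight and sacrificed 24 h after the last dose. Liver weight expressed as % of body weight at termination. Six per group, mean ± SEM.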

The subject of assay [13] is Rattus norvegicus. The assay is described as follows: Effect of compound on triglycerides level in 2nd group of normal chow-fed male rats after a dose of 2 mg/kg/day. In kind it is functional, organism-based. The method, boiled down:
as §3

Assay [14] is described as follows: Effect on serum lipids in 4th group of normal chow-fed male rats after a dose of 10 mg/kg/day was evaluated as ratio of total plasma cholesterol levels to high-density lipoprotein cholesterol levels. In kind it is functional. The gist of the method: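 Male Sprague–Dawley CD rats, 60–80 g, chow-fed, dosed by oral gavage daily for 4 days in 1.3% Tween 80/0.25% CMC. Fasted overnight, bled 24 h after the last dose. Serum total cholesterol by enzymatic reagent; HDL-C from cholesterol in FPLC fractions; TPC/HDL-C ratio calculated. Six per group, mean ± SEM.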

In assay [15] the test system is Cricetinae gen. sp. The assay is described as follows: Effect of compound on aspartate aminotransferase (AST) levels in 2nd group of cholesterol-fed male hamsters at 10 mg/kg/day after 14 days of treatment. The conditions noted are these: Mesocricetus auratus.
A further assay deals with Mesocricetus auratus. The assay is described as follows: Effect of compound on liver weight in 3rd group of cholesterol-fed male hamsters at 30 mg/kg/day after 14 days of treatment.
The subject of assay [16] is Cricetinae gen. sp. The assay is described as follows: Effect of compound on lactic dehydrogenase (LDH) levels in 3rd group of cholesterol-fed male hamsters at 30 mg/kg/day after 14 days of treatment. The conditions noted are these: Mesocricetus auratus.
Assay [17] has as its system Rattus norvegicus. The assay is described as follows: Percent change in high-density lipoprotein cholesterol in hypercholesterolemic rats dosed at 100 mg/kg/day for 8 days. The format is functional.
Assay [18] relates to Cricetinae gen. sp. The assay is described as follows: Effect of compound on lactic dehydrogenase (LDH) levels in 4th group of cholesterol-fed male hamsters at 100 mg/kg/day after 14 days of treatment. The conditions noted are these: Mesocricetus auratus.
Assay [19] relates to Rattus norvegicus. Briefly: Effect of compound on very low-density lipoprotein cholesterol levels in 3rd group of normal chow-fed male rats after a dose of 5 mg/kg/day. The format is functional, organism-based. The method, boiled down:
as §3

In assay [20] the test system is Cricetinae gen. sp. The assay is described as follows: Percent change in total plasma cholesterol following oral administration of compound in hypercholesterolemic hamsters at 100 mg/kg/day for 14 days. The format is functional. The method, boiled down:
(§4)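 Male Syrian Golden hamsters pre-fed chow plus 0.25% cholesterol for 2 weeks and kept on it. Dosed 100 mg/kg/day by oral gavage in 2% Tween 80/saline for 14 days. Serum total cholesterol and glycerol-blanked triglycerides read enzymatically; lipoproteins separated by FPLC with cholesterol measured in each fraction. % change versus vehicle controls; six per group, p < 0.05.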

In assay [21] the test system is Cricetinae gen. sp. Briefly: Effect of compound on very low-density lipoprotein cholesterol levels in 2nd group of cholesterol-fed male hamsters at 10 mg/kg/day after 14 days of treatment. The conditions noted are these: Mesocricetus auratus.
The test system of assay [22] is Cricetinae gen. sp. Briefly: Percent change in very low-density lipoprotein cholesterol following oral administration of compound in hypercholesterolemic hamsters at 100 mg/kg/day for 14 days. In kind it is functional. The gist of the method:
as §4

Assay [23] relates to Cricetinae gen. sp. Briefly: Effect of compound on aspartate aminotransferase (AST) levels in 3rd group of cholesterol-fed male hamsters at 30 mg/kg/day after 14 days of treatment. The conditions noted are these: Mesocricetus auratus.

For the compound `CCN1CC(=O)N(c2cc(Cl)ccc2C)C1=S`, the Serum level in the assay on Rattus norvegicus [1] was determined as 63.2 mg/dL; in the assay on Rattus norvegicus [2], 3.4 µg/dL; with Rattus norvegicus [5], 104 mg/dL; with Cricetinae gen. sp. [6], 178 mg/dL; with Rattus norvegicus [7], 5.3 mg/dL; with Rattus norvegicus [8] it was 52.4 mg/dL. Besides, the Serum level in the assay on Cricetinae gen. sp. [11] amounted to 373 mg/dL; in the assay on Rattus norvegicus [13], 15 mg/dL; in the assay on Rattus norvegicus [19] it was 3.9 mg/dL; in the assay with Cricetinae gen. sp. [21], 102 mg/dL. Also, the Level came to 195 U l-1 in the assay on Rattus norvegicus [3]; 59 U l-1 in the assay with Rattus norvegicus [4]; 1310 U l-1 with Cricetinae gen. sp. [9]; 147 U l-1 with Cricetinae gen. sp. [10]; 345 U l-1 with Cricetinae gen. sp. [15]; 823 U l-1 in the assay on Cricetinae gen. sp. [16]. The Level in the assay with Cricetinae gen. sp. [18] is 1390 U l-1; in the assay on Cricetinae gen. sp. [23] it was 204 U l-1. The compound also returned a Relative liver weight in the assay with Rattus norvegicus [12] of 4.3%. Further, in [14], the Ratio is recorded as 1.39. The compound also yielded a Liver weight in the assay with Mesocricetus auratus of 8.5 g. Also, the Change with Rattus norvegicus [17] is reported as 132%; in the assay with Cricetinae gen. sp. [20], -3.3%; in the assay on Cricetinae gen. sp. [22], -33.4%.

For the origin of these results see ChEMBL document CHEMBL1148398, “Design, synthesis, and biological evaluation of thio-containing compounds with serum HDL-cholesterol-elevating properties” (2004).
